Most compounds without a hit are left out; they make up all but 2.9% or so of the library.
MC4R antag cAMP – MC4R antagonists of cAMP signaling, primary screen, cell-based, TR-FRET, antagonist arm of biased-ligand search; Melanocortin receptor 4 (Homo sapiens), P32245; MC4R-expressing cells, MTII-stimulated cAMP, LANCE TR-FRET; inhibition, % at 6.5 µM; hit rate 0.48% among 360,000; AID 540295, 2011;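 active = inhibition above its plate's cutoff, the mean of tested wells on that plate plus 3 SD, cut at about 29% in these data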;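 note: 0% = Melanotan II alone and 100% = Melanotan II plus saturating MCL0020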
Target sequence (P32245 whole entry, looked up): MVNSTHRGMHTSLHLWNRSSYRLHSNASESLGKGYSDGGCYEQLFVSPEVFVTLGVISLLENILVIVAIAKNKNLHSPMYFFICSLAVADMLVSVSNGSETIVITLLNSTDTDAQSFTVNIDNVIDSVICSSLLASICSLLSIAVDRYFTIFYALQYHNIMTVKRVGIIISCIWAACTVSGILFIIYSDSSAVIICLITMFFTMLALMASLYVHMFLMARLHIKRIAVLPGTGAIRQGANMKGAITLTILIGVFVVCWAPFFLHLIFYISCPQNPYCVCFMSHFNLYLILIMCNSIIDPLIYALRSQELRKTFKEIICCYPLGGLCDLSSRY
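System – human MC4R-expressing U2OS cells · Also added – Melanotan II · Dosing – one concentration, 6.5 µM nominal · Timing – 30-min compound, 1-h challenge, 1-h detection, room temperature · Measured by – Eu-cAMP/anti-cAMP TR-FRET, emission 671 nm · Replicates – singlicate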
Calb FLC – C. albicans growth inhibition with fluconazole, primary screen, CaCi-2 strain, Alamar Blue fluorescence; C. albicans CaCi-2 + fluconazole, 48 h; growth inhibition, % (concentration not given with the values); hit rate 0.57% among 300,000; AID 1979, 2009;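 active = growth inhibition above about 58% in most replicates, limit read from the data, passing the limit was not always enough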;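 note: all wells also contain fluconazole at 8 µg/ml as a sub-toxic cotreatment; 0% = median of DMSO wells and 100% = median of geldanamycin control wells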
H9c2 TAG inh – inhibitors of triacylglycerol accumulation, primary screen, cell-based, uHTS, fluorescence, H9c2 | H9c2 cells, Nile Red lipid (TAG) fluorescence; cells loaded with 200 µM oleic acid | inhibition, % at 12.5 µM | hit rate 0.66% among 230,000;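 active = pattern-corrected inhibition of lipid staining of at least 50% with the nuclear-stain viability signal not falling by more than 50%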;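 note: 0% = DMSO wells and 100% = triacsin C control wells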
GalR3 antagonist – GalR3 antagonists in HEK293 cells, primary screen, cell-based, fluorescence readout; AID 651719, 2012; inhibition, % at 3 µM; hit rate 0.44% among 360,000; Galanin receptor type 3 (Homo sapiens), O60755; HEK293 GalR3-CNG cAMP membrane potential fluorescence; galR3 body fused to GalR1 C-terminus;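 active = inhibition above the screen-wide average plus 3 SD, cut at about 13% in these data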;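 note: forskolin and galanin both at EC90 stimulate the cells; cAMP rise reported by CNG channel membrane potential dye signal; 0% = forskolin plus galanin with DMSO and 100% = forskolin alone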
Efflux pump inh – inhibitors of Candida efflux pumps in yeast, primary screen, S. cerevisiae, Nile Red, multiplex. inhibition, % at 10 µM. hit rate 0.44% among 330,000. S. cerevisiae Candida pump triplex. AID 485275, 2010;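 active = plate passing quality check with inhibition over a set limit, or well fluorescence over plate mean plus 4 SD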;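 note: Nile Red retained in pooled yeast measured as flow cytometry median fluorescence; 0% = buffer negative control and 100% = Enniatin B positive control; higher means more Nile Red kept so more efflux inhibition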
MC4R barr agon – MC4R agonists recruiting beta-arrestin, primary screen, cell-based, luminescence, agonist arm of biased-ligand search | Melanocortin receptor 4 (Homo sapiens), P32245 | U2OS MC4R beta-arrestin complementation; percent of melanotan II response, DMSO zero | activation, % at 8.9 µM | hit rate 0.98% among 360,000 | AID 540308, 2011;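 active = activation above a per-plate cutoff, the mean activation of sample wells on that plate plus 3 SD, cut at about 8% in these data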
cAMP nonselect – nonselective cAMP signaling inhibitors, parental cells, counter-screen for MC4R biased antagonist project, cell-based, TR-FRET, U2OS, forskolin, triplicate; shares compounds with MC4R antag cAMP; LANCE TR-FRET; inhibition, % at 6.5 µM; hit rate 26% among 1,600; AID 602193, 2012;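 active = mean inhibition over triplicates above the low-control well mean plus 3 SD, set per campaign, cut at about 13% in these data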;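 note: signal is single emission at 671 nm which falls as cellular cAMP rises; 0% = forskolin-stimulated wells and 100% = buffer without forskolin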
MC4R cAMP antag – MC4R cAMP antagonists, retest, confirmation, cell-based, TR-FRET; MC4R-expressing cells, MTII-stimulated cAMP; shares compounds with MC4R antag cAMP; inhibition, % at 6.5 µM; hit rate 27% among 1,600; in the data active = inhibition above about 29%;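 note: 0% = agonist stimulated wells alone and 100% = agonist stimulated wells plus saturating reference antagonist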
Starred values were filed as active, the others as inactive; / = no result shown.

SMILES	MC4R antag cAMP	Calb FLC	H9c2 TAG inh	GalR3 antagonist	Efflux pump inh	MC4R barr agon	cAMP nonselect	MC4R cAMP antag
Cc1c(N=C2SCC(=O)N2/N=C\c2ccc(Br)cc2)c(=O)n(-c2ccccc2)n1C	31*	2	/	-4	0	0	-4	-22
CC1CCC/C(=N\NS(=O)(=O)c2ccccc2)C1 (configuration not stated)	37*	-4	-10	10	0	2	-1	-1
CC(C)N(Cc1ccccc1)C(=O)COC(=O)c1cnc(Cl)c(Cl)c1	45*	/	-3	-10	0	-4	33*	52*
CC(C)(C)C(=O)COC(=O)c1ccc(N)c([N+](=O)[O-])c1	7	5	6	-2	0	-2	/	/
COc1ccccc1-c1cc2nc(-c3ccccc3)cc(N3CCN(C(=O)c4ccco4)CC3)n2n1	29*	/	-8	-6	/	2	-1	11
O=C(O)Cn1ccnc1[N+](=O)[O-]	0	/	-11	-3	/	2	/	/
CC1(C(=O)NS(=O)(=O)c2cccc(OC(F)F)c2)CCN1C(=O)C/C=C/c1ccccc1 (configuration not stated)	-1	/	-5	-6	/	-2	/	/
Cc1cc(Oc2ccc(C)c(Cl)c2)nc(SCC(=O)c2ccccc2)n1	45*	-1	/	-10	1	2	23*	47*
C=CCOC(=O)Nc1nc(CCNC(=O)OCc2ccccc2)c(C(=O)O)s1	/	/	/	-6	/	/	/	/
COc1ccc(C[C@@H]2OC3(C=CC(=O)C=C3)O[C@H]2Cc2ccc(OC)cc2)cc1	60*	/	75	/	/	-3	35*	34*
CS(=O)(=O)c1ccc(C(=O)OCC(=O)NC(=O)C2CCCCC2)cc1[N+](=O)[O-]	33*	-6	-7	-14	0	-4	25*	43*
O=c1c(Cc2c(F)cccc2Cl)c(O)ccn1CCCN1CCOCC1	30*	-3	13	-5	0	1	-7	-20
C[C@@H]1CN([C@H](C)CO)C(=O)CCCn2nncc2CO[C@H]1CN(C)Cc1ccc2cccnc2c1	11	/	-6	-6	/	1	/	/
CC(C)C[C@H]1CN([C@@H](Cc2ccccc2)CN2CCC[C@H]2CN2C(=O)C(=O)NC[C@@H]2Cc2ccccc2)C(=O)C(=O)N1CCc1ccccc1	/	/	/	-3	/	/	/	/
CCOC(=O)CC(=O)NC(C)(C)CCCCC(C)(C)NC(=O)CC(=O)OCC	29*	-10	/	-3	0	0	-3	1
O=C(COC(=O)CNS(=O)(=O)c1c(Cl)cccc1Cl)Nc1ccccc1Sc1ccccc1	32*	-11	/	0	0	0	18*	37*
COC(=O)c1c(NC(=O)C2COc3ccccc3O2)sc2c1CCN(C(=O)OC)C2 (configuration not stated)	31*	/	0	-4	/	1	2	26
CCC(C)C(=O)Nc1nc(C)c(-c2csc(Nc3cc(OC)ccc3OC)n2)s1 (configuration not stated)	14	9	25	0	0	1	/	/
